Source: PubChem
The full list was thinned out, with hits kept by preference.
TLR4 MyD88 comp – TLR4-MyD88 interaction inhibition in cells; O00206+Q99836; HeLa CL3-4 TLR4/MyD88 BLA complementation, FRET ratio; inhibition, % at 8.4 µM; 0.18% of 200,000 active; in the data active = inhibition above about 25%;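 note: 0% = vehicle and 100% = reference inhibitor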
Target sequence (O00206 whole entry, looked up): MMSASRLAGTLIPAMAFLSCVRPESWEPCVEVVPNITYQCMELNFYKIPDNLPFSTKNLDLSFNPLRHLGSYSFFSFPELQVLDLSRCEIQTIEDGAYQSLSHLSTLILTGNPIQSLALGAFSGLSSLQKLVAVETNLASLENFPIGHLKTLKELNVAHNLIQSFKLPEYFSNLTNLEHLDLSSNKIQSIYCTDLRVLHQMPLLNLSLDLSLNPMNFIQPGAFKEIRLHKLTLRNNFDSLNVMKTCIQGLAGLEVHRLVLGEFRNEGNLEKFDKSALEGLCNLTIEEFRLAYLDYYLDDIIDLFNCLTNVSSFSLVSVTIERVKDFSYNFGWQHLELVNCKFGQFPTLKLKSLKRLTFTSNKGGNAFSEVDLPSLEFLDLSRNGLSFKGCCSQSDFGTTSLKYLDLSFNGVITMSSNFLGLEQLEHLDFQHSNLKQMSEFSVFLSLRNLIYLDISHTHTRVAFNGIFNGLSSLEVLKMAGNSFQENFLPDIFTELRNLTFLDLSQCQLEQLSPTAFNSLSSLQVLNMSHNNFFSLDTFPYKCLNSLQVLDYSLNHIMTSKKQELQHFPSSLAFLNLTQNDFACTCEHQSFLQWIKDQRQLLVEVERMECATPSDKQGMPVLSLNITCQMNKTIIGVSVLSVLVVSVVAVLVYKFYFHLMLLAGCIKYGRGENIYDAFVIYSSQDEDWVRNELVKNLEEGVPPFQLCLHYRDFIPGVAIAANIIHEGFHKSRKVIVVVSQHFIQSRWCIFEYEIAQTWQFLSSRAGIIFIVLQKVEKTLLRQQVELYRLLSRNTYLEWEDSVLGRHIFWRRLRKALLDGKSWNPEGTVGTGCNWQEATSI
Target sequence (Q99836 whole entry, looked up): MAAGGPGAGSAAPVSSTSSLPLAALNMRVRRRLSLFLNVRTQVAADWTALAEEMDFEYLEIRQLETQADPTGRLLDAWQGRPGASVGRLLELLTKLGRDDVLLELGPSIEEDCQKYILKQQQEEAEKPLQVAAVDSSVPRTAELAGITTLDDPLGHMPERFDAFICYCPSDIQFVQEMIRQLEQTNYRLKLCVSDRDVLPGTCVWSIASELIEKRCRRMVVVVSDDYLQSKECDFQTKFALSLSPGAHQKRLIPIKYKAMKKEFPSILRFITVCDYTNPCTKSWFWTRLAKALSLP
CHOP UPR activ – activators of apoptotic arm of unfolded protein response (CHOP) | CHO-CHOP luciferase reporter, UPR activation, luminescence; percent of tunicamycin response over DMSO baseline | activation, % at 10 µM | 0.34% of 330,000 active | AID 449763;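 active = at 10 µM dose, activation of 40% or more, normalized to positive control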;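 note: 100% = tunicamycin at 10 µg/mL and 0% = DMSO alone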
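Test system: CHO CHOP reporter cells. Input: 500 CHO-CHOP cells per well. Medium: F12 with 10% FBS. Technique: luciferase luminescence. Measure: percent activation relative to tunicamycin control. Dosing: 10 µM compound, 0.5% DMSO. Timing: 16-18 h cell attachment, then 6 h compound exposure, 37 °C.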
NOD2-RIPK2 inh – NOD2-RIPK2 protein interaction inhibition. inhibition, % at 4.98 µM. CHO BLA complementation NOD2-RIPK2, CCF4 ratio. 0.38% of 360,000 active; in the data active = inhibition above about 21%;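 note: 0% = vehicle only and 100% = reference blocker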
XBP1 UPR activ – activators of adaptive arm of unfolded protein response (XBP1); CHO-XBP1 luciferase reporter, IRE1-XBP1 UPR activation, luminescence; percent of tunicamycin response, DMSO as zero; activation, % at 20 µM; 0.33% of 330,000 active; AID 463104;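 active = versus positive control, 20 µM dose yields 30% or more activation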;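 note: 100% = tunicamycin at 10 µg/mL and 0% = DMSO only wells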
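Material – CHO cell line with stable XBP1 luciferase reporter · Buffer or medium – F12 plus 10% FBS · Compound – single point, 20 µM final compound, 1% DMSO · Schedule – 16-18 h cell attachment at 37 °C, then 6 h compound exposure · Signal – Steady-Glo luminescence read · Benchmarks – high control tunicamycin 10 µg/mL final, low control DMSO vehicle only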
CHOP inhibitor – CHOP inhibition in unfolded protein response. 3.8% of 220,000 active. inhibition, % at 10 µM. AID 2732. CHO-K1 CHOP-promoter luciferase, tunicamycin-induced, 15-18 h;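 active = compounds that reduced the stress-induced luciferase reporter signal by more than about 70% of percent inhibition, limit read from the data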;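 note: 0% = tunicamycin plus vehicle and 100% = wells without tunicamycin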
TLR9-MyD88 inh – blocks human TLR9 binding to MyD88 | Q9NR96+Q99836 | CHO BLA complementation TLR9-MyD88, CCF4 FRET ratio | inhibition, % at 4.98 µM | 0.21% of 340,000 active;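 active = inhibition above the mean over all tested compounds plus 3 SD, cut at about 21% in these data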;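 note: 0% = DMSO only wells and 100% = clavulanate BLA inhibitor control wells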
CHOP inh conf – confirmation of CHOP induction inhibitors | shares compounds with CHOP inhibitor | CHO-CHOP promoter luciferase reporter, tunicamycin-induced, luminescence | inhibition, % at 10 µM | 45% of 2,100 active;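 active = mean of three repeat readings of reporter signal inhibition above a set limit, cut at about 70% in these data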;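 note: 0% = tunicamycin plus vehicle and 100% = wells lacking tunicamycin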
Active calls of the source: *; x = not tested or not shown.

SMILES | TLR4 MyD88 comp | CHOP UPR activ | NOD2-RIPK2 inh | XBP1 UPR activ | CHOP inhibitor | TLR9-MyD88 inh | CHOP inh conf
Cc1sc2ncnc(N3CCCCC3C)c2c1C (configuration not stated) | -6 | 2 | -2 | 0 | 99* | -2 | 70*
FC(F)(F)c1ccc(/C=N/NC(=S)NC2CCCCC2)cc1 | -16 | -1 | -12 | -1 | 106* | 1 | 108*
NNc1nc2cccnc2n(CCNc2ncc(C(F)(F)F)cc2Cl)c1=O | 1 | 0 | 5 | 0 | 2 | 1 | x
CC(C)OCCCNC(=O)CN1C(=O)CSc2ccc(S(=O)(=O)N3CCOCC3)cc21 | x | x | -11 | x | x | -7 | x
CCOC(=O)c1cnc(-n2nc(C)cc2C)nc1Nc1ccc(O)cc1 | x | -6 | -3 | -4 | 104* | 2 | 110*
CC(C)CCN(C(=O)Cc1ccc(Cl)c(Cl)c1)c1c(N)n(Cc2ccccc2)c(=O)[nH]c1=O | 0 | 7 | -7 | 8 | 103* | -4 | 108*
Nc1nc(-c2ccc(Br)s2)c(Br)s1 | 5 | 4 | -9 | 2 | 98* | -4 | 11
C(=N\Nc1nc(N2CCCCC2)nc(N2CCCCC2)n1)/c1c[nH]c2ccccc12 | 8 | 6 | -7 | 1 | 101* | -20 | 42
CC(C)C[C@H](NC(=O)c1[nH]cnc1C(=O)Nc1ccccc1)C(=O)OC(C)(C)C | x | 1 | -2 | 5 | 106* | 0 | 112*
Fc1ccc(C2Nc3cccc4cccc(c34)N2)cc1 | x | 2 | -4 | -3 | x | -10 | x
Cc1ccnc(NS(=O)(=O)c2ccc(NC(=O)C3CCCCC3)cc2)n1 | -12 | 1 | -7 | -2 | 27 | -3 | x
COc1ccc(S(=O)(=O)c2ccc(OC)cc2)cc1 | 13 | 1 | 6 | 1 | 12 | -1 | x
CC(C)C[C@H](NC(=O)c1nc[nH]c1C(=O)N[C@@H](CC(C)C)C(=O)OC(C)(C)C)C(=O)OCc1ccccc1 | x | 2 | x | 18 | x | x | x
CCCc1ccc(Oc2cn[nH]c2-c2ccc(O)c(C)c2O)cc1 | 5 | 3 | -1 | 4 | 105* | 0 | 60
CCOC(=O)[C@]12CCCC=C1N(Cc1ccco1)C(=O)[C@H](CC(=O)N1CCN(C(=O)c3ccco3)CC1)C2 | x | x | -18 | x | x | x | x
CC1CCc2nc(NC(=O)CSc3nc4ccccc4o3)sc2C1 (configuration not stated) | 8 | -2 | -2 | -8 | 97* | 11 | 23
COc1ccccc1CNC(=O)c1cn(C)c2ccc(S(=O)(=O)N3CCCC3)cc2c1=O | -10 | 1 | -6 | -2 | 106* | -18 | 52
Cc1ccc2c(COC(=O)c3n[nH]c4ccccc34)cc(=O)oc2c1 | -6 | 3 | -8 | 5 | 50 | -3 | x
O=c1[nH]c2cc3c(cc2cc1C(c1nnnn1Cc1ccccc1)N1CCCCCC1)OCCO3 (configuration not stated) | -1 | 1 | -1 | 1 | 101* | 8 | 29
CC(/C=C1\SC(=O)N(CCCC(=O)O)C1=O)=C\c1ccccc1 | 0 | x | -10 | x | 101* | 2 | 110*
CCCOc1ccc(N2C(=O)CC(SC(=NCC)Nc3cccc(F)c3)C2=O)cc1 (configuration not stated) | -5 | -2 | 3 | 2 | 105* | 11 | 108*
O=C(c1cc(C2CC2)on1)N1CCN(C(c2ccccc2)c2ccccc2)CC1 | -10 | 2 | -5 | -3 | 55 | -3 | x
N#C/C(=C\c1cccc([N+](=O)[O-])c1)C(=O)NCc1cccnc1 | -14 | -1 | -3 | -1 | -21 | -2 | x
NC(=O)N/N=C/c1cn(-c2ccccc2)nc1-c1ccccc1 | 12 | 5 | -12 | 3 | -23 | -6 | x
S=c1[nH]nc(-c2cccs2)n1/N=C/c1cn(-c2ccccc2)nc1-c1ccccc1 | x | 4 | -15 | 14 | -17 | 5 | x
Cn1c(NCc2ccccc2F)nc2cc(-c3cccc(Cl)c3)sc2c1=O | x | x | -7 | x | x | x | x
OC(c1cccc(OCc2ccccc2)c1)c1nnc(-c2ccccc2)o1 (configuration not stated) | 4 | 2 | 5 | 1 | 111* | 2 | 106*
